Activity calls are given as the source filed them. No cut-off for these calls is given here.
What was measured:
[1] = AUClast in C57BL/6 mouse at 5 mg/kg, iv measured upto 24 hrs by LC-MS/MS analysis; type: ADME, organism-based; set-up: time < 24 hr, dose 5 mg/kg, route intravenous; conditions: in vivo
Outline: (§1)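 Full PK run by a contract lab. Dosing was 50 mg/kg p.o. in water and 10% SBE-β-CD/PEG-400 (9:1 v/v), and 5 mg/kg i.v. Sampling at 0.25, 0.5, 1, 2, 4, 8 and 24 h (N = 5). Plasma samples were diluted in 50% acetonitrile and quantified by LC-MS/MS against standards serially diluted in 50% acetonitrile. Brain was also sampled after the oral dose.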

[2] = AUClast in C57BL/6 mouse brain at 50 mg/kg, po measured upto 24 hrs by LC-MS/MS analysis; type: ADME, organism-based; set-up: dose 50 mg/kg, time < 24 hr, route oral; conditions: in vivo; outline: as §1
[3] = Drug concentration in C57BL/6 mouse brain at 100 mg/kg, po measured after 0.5 hrs by LC/MS-MS analysis; type: ADME, organism-based; conditions: read-out: Drug uptake
Outline: (§2)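 PK screen in female C57BL/6 mice (N = 3 per time point). Dosed by gavage at 100 mg/kg in HPβD/PEG-400. Plasma and brain were taken from perfused mice at 30 and 120 min. Quantified by LC-MS/MS in MRM mode, with standard curves in each matrix and a common internal standard. Values are mean and s.d.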

[4] = Cmax in C57BL/6 mouse at 5 mg/kg, iv measured upto 24 hrs by LC-MS/MS analysis; type: ADME, organism-based; set-up: dose 5 mg/kg, route intravenous; conditions: in vivo; outline: as §1
[5] = Cmax in C57BL/6 mouse brain at 50 mg/kg, po measured upto 24 hrs by LC-MS/MS analysis; type: ADME, organism-based; set-up: dose 50 mg/kg, route oral; conditions: in vivo; outline: as §1
[6] = Antiproliferative activity against human MCF7:5C cells assessed as reduction in cell viability incubated for 7 days by Hoechst 33258 dye based assay relative to control; type: functional; conditions: 168 h
Outline: (§3)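 Cells were seeded at 5000 per well; MCF7:WS8 had been estrogen-stripped for 2 days first. Compounds were serially diluted in DMSO, with 0.01% DMSO as vehicle. The medium was removed on day 5 (MCF7:WS8) or day 7 (MCF7:5C), and cells were lysed by freezing at −80 °C overnight. DNA was measured by Hoechst 33258 fluorescence. Maximum efficacy was normalized to vehicle (0%) and no cells (100%); at least three biological replicates.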

[7] = AUClast/D in C57BL/6 mouse plasma at 50 mg/kg, po measured upto 24 hrs by LC-MS/MS analysis; type: ADME, organism-based; conditions: in vivo; outline: as §1
[8] = AUClast in CD-1 mouse plasma at 50 mg/kg, po measured upto 24 hrs by LC-MS/MS analysis; conditions: in vivo
[9] = test system: MCF7:TAM1; assay: Antitumor activity against human MCF7:TAM1 cells xenografted in athymic nude mouse assessed as tumor regression at 100 mg/kg, po measured after 4 weeks; type: functional, organism-based
Outline: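 MCF7:TAM1 cells were implanted into mammary fat pads of ovariectomized 4–6-week-old athymic nude mice carrying subcutaneous E2 silastic capsules (1.0 cm). Dosing was 100 mg/kg/day p.o. in 10% HPCD/PEG-400 (9:1). Tumor area was measured weekly by calipers as (length/2)×(width/2)×π.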

[10] = Antiproliferative activity against human MCF7:WS8 cells assessed as reduction in cell viability incubated for 5 days by Hoechst 33258 dye based assay relative to control; type: functional; conditions: MCF7:WS8, 120 h; outline: as §3
[11] = cells; conditions: Homo sapiens, MCF7:5C, 168 h, read-out: pIC50 (converted)
[12] = Antiproliferative activity against human MCF7:WS8 cells assessed as reduction in cell viability incubated for 5 days by Hoechst 33258 dye based assay; type: functional; conditions: MCF7:WS8, 120 h; outline: as §3
[13] = AUC (0 to infinity) in C57BL/6 mouse at 5 mg/kg, iv measured upto 24 hrs by LC-MS/MS analysis; type: ADME, organism-based; set-up: dose 5 mg/kg, route intravenous, time infinity; conditions: in vivo; outline: as §1
[14] = Half life in CD-1 mouse plasma at 50 mg/kg, po measured upto 24 hrs by LC-MS/MS analysis; conditions: in vivo
[15] = Plasma concentration in C57BL/6 mouse at 100 mg/kg, po measured after 0.5 hrs by LC/MS-MS analysis; type: ADME, organism-based; outline: as §2
[16] = AUC (0 to infinity) in C57BL/6 mouse brain at 50 mg/kg, po measured upto 24 hrs by LC-MS/MS analysis; type: ADME, organism-based; set-up: dose 50 mg/kg, route oral, time infinity; conditions: in vivo; outline: as §1
[17] = biological target: T1, Estrogen receptor (Homo sapiens, UniProt P03372); assay: Inhibition of ERalpha in human MCF7:WS8 cells assessed as increase in degradation of ERalpha incubated for 24 hrs by In-Cell Western assay; type: cell-based
T1 sequence (P03372 whole entry): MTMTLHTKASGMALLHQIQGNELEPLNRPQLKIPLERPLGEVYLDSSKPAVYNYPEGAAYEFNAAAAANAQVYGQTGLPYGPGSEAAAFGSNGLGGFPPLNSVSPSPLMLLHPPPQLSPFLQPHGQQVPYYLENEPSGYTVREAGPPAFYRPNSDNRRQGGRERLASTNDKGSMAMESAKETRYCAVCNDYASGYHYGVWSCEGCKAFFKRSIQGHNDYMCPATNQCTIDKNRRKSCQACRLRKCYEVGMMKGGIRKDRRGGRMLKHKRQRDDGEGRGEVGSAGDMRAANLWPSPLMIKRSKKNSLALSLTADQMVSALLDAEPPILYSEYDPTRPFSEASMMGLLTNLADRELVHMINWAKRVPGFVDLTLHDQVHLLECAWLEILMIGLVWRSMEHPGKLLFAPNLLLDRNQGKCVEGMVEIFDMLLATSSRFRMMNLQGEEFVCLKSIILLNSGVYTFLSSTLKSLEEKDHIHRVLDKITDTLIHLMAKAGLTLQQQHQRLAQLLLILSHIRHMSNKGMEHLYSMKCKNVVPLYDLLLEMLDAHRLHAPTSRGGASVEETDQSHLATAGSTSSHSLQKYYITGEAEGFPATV
Outline: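 MCF7:WS8 cells were estrogen-stripped for 2 days and plated at 2.5 × 10^4 per well. ERα was detected by in-cell western (H10 antibody), with signal normalized to CellTag 700.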

[18] = AUClast/D in CD-1 mouse at 5 mg/kg, iv measured upto 24 hrs by LC-MS/MS analysis; conditions: in vivo
[19] = test system: Rattus norvegicus; assay: Induction of uterotrophic activity in Sprague-Dawley rat assessed as increase in uterine weight at 10 mg/kg, po administered for 3 days and measured after 24 hrs of last dosing by hematoxylin eosin staining based imaging analysis; type: functional, organism-based
Outline: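 Female Sprague-Dawley rats were dosed from day 19 of age once daily for 3 days: 10 mg/kg p.o. in 2% Tween 80/0.5% methylcellulose. EE2 (0.1 mg/kg p.o., peanut oil) was the positive control. Uteri were excised and weighed 24 h after the last dose; one half was fixed in 4% paraformaldehyde for H&E histology.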

[20] = organism: Homo sapiens; assay: Cytotoxicity against human MCF7:WS8 3D spheroid cells assessed as reduction in tumor cell viability at 10 nM incubated for 14 days by celltiter-glo 3D cell viability assay
[21] = test system: T47D; assay: Cytotoxicity against human T47D 3D spheroid cells harboring D538G mutant assessed as reduction in tumor cell viability at 10 nM incubated for 14 days by celltiter-glo 3D cell viability assay

Cc1cc(F)cc(C)c1C(=O)c1sc2cc(O)ccc2c1Oc1ccc(OC2CN(CCCF)C2)cc1
AUClast [1]: 766 ng·h/mL | AUClast [2]: 2106 ng·h/mL | concentration at 0.5 h [3]: 1630 nM | Cmax [4]: 1590 ng/mL | Cmax [5]: 635 ng/mL | Emax [6]: 54% | AUClast/dose [7]: 33.6 ng·h/mL | AUClast [8]: 1678 ng·h/mL | Activity [9]: Active | Emax [10]: 80% | IC50 [11]: 0.347 nM | IC50 [12]: 0.55 nM | AUC [13]: 778 ng·h/mL | t1/2 [14]: 4.48 h | concentration at 0.5 h [15]: 2490 nM | AUC [16]: 3450 ng·h/mL | IC50 [17]: 1.02 nM | AUClast/dose [18]: 153 ng·h/mL | Activity [19]: inactive | Activity [20]: Active | Activity [21]: Active

From ChEMBL document CHEMBL4354825, “Design and Synthesis of Basic Selective Estrogen Receptor Degraders for Endocrine Therapy Resistant Breast Cancer” (J Med Chem, 2019)
